Laboratory results taken from ChEMBL document CHEMBL1121817, “Synthesis and pharmacological properties of 1,2,3,4,5,6-hexahydro-1,6-methano-2-benzazocines” (J Med Chem, 1981).
Values joined by “and” are separate entries in the source; they are usually repeats but may differ in a detail not shown here. Equal entries are not always repeated. Active and inactive are the calls of the source. No cut-off for these calls is given here.

Assays:
Mus musculus [1] = organism: Mus musculus; experiment: Analgesic potency was determined by the Eddy hotplate method on mice expressed as effective dose; assay type: functional
Outline: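 Mouse Eddy hot-plate test. Compounds were given as aqueous solutions of the hydrochloride, hydrobromide or oxalate salt. ED50 is reported in mg/kg and μmol/kg, with a range in parentheses for some entries.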

[2] = Analgesic potency was determined by the Eddy hotplate method on mice expressed as lethal dose; assay type: ADME, organism-based; details: mouse, in vivo
Outline: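 Toxicity was tested in mice in the same series, using aqueous solutions of the hydrochloride, hydrobromide or oxalate salt, and LD50 is reported in mg/kg. When material was scarce, deaths out of ten mice given a single 50 mg/kg dose were recorded instead.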

Mus musculus [3] = organism: Mus musculus; experiment: Analgesic potency was determined by the Eddy hotplate method on mice; assay type: functional
Mus musculus [4] = organism: Mus musculus; experiment: Analgesic potency was determined by the Eddy hotplate method on mice expressed as effective dose; IA=Inactive; assay type: functional, organism-based
Outline: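 Mice, Eddy hot-plate analgesia. Test compounds given as aqueous solutions of their hydrochloride, hydrobromide or oxalate salts. ED50 reported in mg/kg and μmol/kg, some with a range in parentheses. Where full activity could not be reached without toxicity, an approximate value is cited. Lethality was scored as LD50 in mg/kg or as deaths per ten mice at 50 mg/kg.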

Row | SMILES | LD50 [2] | ED50 (Mus musculus [3]) | other results
1 | COc1ccc2c(c1)C1CCCNC2C1.O=C(O)C(=O)O (stereo unspecified) |  |  | ED50 (Mus musculus [1]): 64 mg/kg and 218 µmol/kg
2 | Br.Oc1ccc2c(c1)C1CCCN(CCc3ccccc3)C2C1 (stereo unspecified) |  |  | ED50 (Mus musculus [1]): 14 mg/kg and 37 µmol/kg
3 | Cl.c1ccc2c(c1)C1CCCNC2C1 (stereo unspecified) | 225 mg/kg | 12 mg/kg and 57 µmol/kg | 
4 | CCCN1CCCC2CC1c1ccccc12.Cl (stereo unspecified) | 75 mg/kg | 28 mg/kg and 112 µmol/kg | 
5 | COc1ccc2c(c1)C1CCCN(CCc3ccccc3)C2C1 (stereo unspecified) |  |  | ED50 (Mus musculus [4]): inactive
6 | C=CCN1CCCC2CC1c1ccccc12.Cl (stereo unspecified) | 110 mg/kg | 28 mg/kg and 112 µmol/kg | 
7 | CC(C)=CCN1CCCC2CC1c1ccccc12.Cl (stereo unspecified) | 65 mg/kg | 48 mg/kg and 173 µmol/kg | 
8 | O=C(O)C(=O)O.c1ccc(CCN2CCCC3CC2c2ccccc23)cc1 (stereo unspecified) | 225 mg/kg |  | 
9 | COc1ccc2c3c1O[C@H]1[C@@H](O)C=C[C@H]4[C@@H](C2)N(C)CC[C@@]341.COc1ccc2c3c1O[C@H]1[C@@H](O)C=C[C@H]4[C@@H](C2)N(C)CC[C@@]341.O.O=P(O)(O)O.O=P(O)(O)O [CODEINE PHOSPHATE] |  | 6.8 mg/kg and 17 µmol/kg | 
10 | CN1CCCC2CC1c1ccc(O)cc12 (stereo unspecified) |  |  | ED50 (Mus musculus [4]): inactive
11 | Br.CCCN1CCCC2CC1c1ccc(O)cc12 (stereo unspecified) |  |  | ED50 (Mus musculus [1]): 32 mg/kg and 103 µmol/kg
12 | COc1ccc2c(c1)C1CCCN(CC=C(C)C)C2C1.O=C(O)C(=O)O (stereo unspecified) | 300 mg/kg |  | ED50 (Mus musculus [4]): inactive
13 | CC(C)=CCN1CCCC2CC1c1ccccc12.O=C(O)C(=O)O (stereo unspecified) | 130 mg/kg |  | 
14 | CCCN1CCCC2CC1c1ccccc12.O=C(O)C(=O)O (stereo unspecified) | 110 mg/kg |  | 
15 | Cl.c1ccc(CCN2CCCC3CC2c2ccccc23)cc1 (stereo unspecified) | 225 mg/kg | 86 mg/kg and 246 µmol/kg | 
16 | O=C(O)C(=O)O.c1ccc2c(c1)C1CCCNC2C1 (stereo unspecified) | 225 mg/kg |  | 
17 | C=CCN1CCCC2CC1c1ccccc12.O=C(O)C(=O)O (stereo unspecified) | 150 mg/kg |  | 
18 | Br.CN1CCCC2CC1c1ccccc12 (stereo unspecified) |  | 45 mg/kg and 168 µmol/kg | 
19 | COc1ccc2c(c1)C1CCCN(C)C2C1.O=C(O)C(=O)O (stereo unspecified) | 157 mg/kg |  | ED50 (Mus musculus [1]): 16 mg/kg and 52 µmol/kg
